Compound activity: PubChem, several laboratories
Hits are enriched below; roughly 2% of the tested compounds scored in any of these assays.
PLCg1 inh = inhibitors of human phospholipase C gamma1 | P19174 | purified PLC-gamma1, fluorogenic substrate, fluorescence | inhibition, % at 12.2 µM | 370,000 tested, 0.84% active | AID 720700; in the data active = inhibition above about 9.5%
Target sequence (P19174 whole entry, looked up): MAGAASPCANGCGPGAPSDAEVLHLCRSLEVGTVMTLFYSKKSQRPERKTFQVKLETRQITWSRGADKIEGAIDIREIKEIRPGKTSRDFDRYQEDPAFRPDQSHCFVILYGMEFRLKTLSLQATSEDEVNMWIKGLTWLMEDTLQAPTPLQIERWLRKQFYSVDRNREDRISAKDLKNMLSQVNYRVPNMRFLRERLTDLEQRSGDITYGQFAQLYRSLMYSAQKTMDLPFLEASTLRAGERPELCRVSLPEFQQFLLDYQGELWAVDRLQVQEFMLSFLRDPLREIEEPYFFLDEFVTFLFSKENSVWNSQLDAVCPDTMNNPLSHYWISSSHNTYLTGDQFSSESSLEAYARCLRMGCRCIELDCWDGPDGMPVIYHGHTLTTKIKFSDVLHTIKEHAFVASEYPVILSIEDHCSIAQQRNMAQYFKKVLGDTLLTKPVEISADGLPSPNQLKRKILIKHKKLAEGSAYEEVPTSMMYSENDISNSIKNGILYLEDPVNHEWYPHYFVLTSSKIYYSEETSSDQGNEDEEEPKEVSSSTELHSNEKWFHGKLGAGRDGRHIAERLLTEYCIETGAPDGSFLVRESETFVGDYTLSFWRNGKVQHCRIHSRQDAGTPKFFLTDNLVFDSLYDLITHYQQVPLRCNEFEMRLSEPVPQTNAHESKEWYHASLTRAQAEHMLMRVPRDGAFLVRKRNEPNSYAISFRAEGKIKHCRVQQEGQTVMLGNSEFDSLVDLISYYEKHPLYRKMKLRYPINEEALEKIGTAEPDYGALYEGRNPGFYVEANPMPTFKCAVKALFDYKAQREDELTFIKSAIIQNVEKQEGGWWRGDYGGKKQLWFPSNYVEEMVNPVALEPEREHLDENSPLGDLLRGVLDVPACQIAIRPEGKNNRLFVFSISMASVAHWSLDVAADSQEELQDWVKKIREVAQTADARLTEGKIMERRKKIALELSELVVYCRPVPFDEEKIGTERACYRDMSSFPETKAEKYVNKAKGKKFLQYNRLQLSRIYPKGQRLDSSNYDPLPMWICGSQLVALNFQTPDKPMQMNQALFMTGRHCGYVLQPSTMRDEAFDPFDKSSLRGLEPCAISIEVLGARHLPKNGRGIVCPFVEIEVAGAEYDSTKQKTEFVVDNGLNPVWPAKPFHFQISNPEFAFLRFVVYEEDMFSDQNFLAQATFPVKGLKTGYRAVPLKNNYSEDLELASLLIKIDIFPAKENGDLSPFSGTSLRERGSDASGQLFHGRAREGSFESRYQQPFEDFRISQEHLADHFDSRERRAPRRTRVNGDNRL
IMP-1 inhibitor = blocks Pseudomonas aeruginosa IMP-1 metallo-beta-lactamase; purified IMP-1, nitrocefin hydrolysis, epi-absorbance fluorescence; inhibition, % at 5.6 µM; 290,000 tested, 0.45% active; AID 1556;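 active = inhibition above the mean plus 3 SD of all compounds in the same screening run, cut at about 4.5% in these data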;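 note: 0% = IMP-1 with DMSO and 100% = DMSO wells lacking enzyme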
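System – purified recombinant IMP-1 beta-lactamase · Input – IMP-1 dispensed at 0.2 nM · Timing – 15 min preincubation plus 25 min reaction at 25 °C · Signal – Epi-absorbance fluorescence, 480 nm excitation, 530 nm emission · Measure – percent IMP-1 inhibition derived from blank-referenced optical density · Controls – Enzyme-plus-DMSO low control, enzyme-free DMSO high control · Replication – singlicate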
PvdQ acylase = P. aeruginosa PvdQ acylase inhibition. purified PvdQ acylase, fluorescence plate reader. inhibition, % at 10 µM. 340,000 tested, 0.063% active. AID 488965; in the data active = inhibition above about 30%, passing the limit was not always enough;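 note: 0% = vehicle neutral wells and 100% = reference inhibitor wells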
PLCb3 inh = inhibitors of human phospholipase C beta3; Q01970; Purified PLC-beta3, fluorogenic substrate, fluorescence; inhibition, % at 12.2 µM; 370,000 tested, 0.18% active; AID 720704; in the data active = inhibition above about 11%;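 note: 0% = median of compound wells on plate and 100% = full blocker control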
VIM-2 inh = inhibitors of Pseudomonas aeruginosa VIM-2 metallo-beta-lactamase; purified VIM-2, nitrocefin hydrolysis, epi-absorbance fluorescence; inhibition, % at 5.6 µM; 290,000 tested, 0.89% active;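 active = inhibition above the mean of all tested compounds plus 3 SD, cutoff set per screening run, cut at about 7.5% in these data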;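 note: red hydrolysis product quenches plate fluorescence so inhibitors raise well fluorescence; 0% = enzyme with DMSO and 100% = DMSO without enzyme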
Numbers without * were called inactive; ! = not active in a repeat.

What do the screens show for `COc1cccc2cc(-c3cc(=O)oc4cc(C)c(OCC(C)=O)cc34)oc12`?
PLCg1 inh: -7; IMP-1 inhibitor: 1; PvdQ acylase: 4; PLCb3 inh: -27; VIM-2 inh: 2

What do the screens show for `N#CC(c1ccccc1)c1ccc(=O)[nH]n1` (centres undefined)?
PLCg1 inh: 1; IMP-1 inhibitor: 0; PvdQ acylase: 9; PLCb3 inh: 3; VIM-2 inh: 0

How did COC(=O)[C@]12C[C@H](CC(=O)NCc3ccc(C)o3)C(=O)N(CCC3=CCCCC3)C1=C[C@H](C(C)C)O[C@@H]2C1CC1 do in these assays?
PLCg1 inh: -2; PLCb3 inh: 0

How did O=C(CCCn1cnc([N+](=O)[O-])n1)Nc1cccc2ccccc12 do in these assays?
PLCg1 inh: 0; IMP-1 inhibitor: 37*; PvdQ acylase: -5; PLCb3 inh: -11; VIM-2 inh: 1

What do the screens show for `CCc1cc(=O)oc2c(C)c(O)c(CN3CCCCC3)cc12`?
PLCg1 inh: inactive; IMP-1 inhibitor: -2; PvdQ acylase: -20; PLCb3 inh: inactive; VIM-2 inh: -3

How did CN(c1ccccc1C(=O)Nc1cccc([N+](=O)[O-])c1)S(=O)(=O)c1ccccc1 do in these assays?
PLCg1 inh: 1; IMP-1 inhibitor: -4; PvdQ acylase: -13; PLCb3 inh: -1; VIM-2 inh: -2

What do the screens show for `O=C(Nc1ccc(Cl)cc1)N(Cc1nnc2n1CCCCC2)c1ccccc1`?
PLCg1 inh: -1; IMP-1 inhibitor: 5.4*; PvdQ acylase: 7; PLCb3 inh: 0; VIM-2 inh: 0

What do the screens show for `Oc1cccc(Nc2c3ccccc3nc3ccccc23)c1`?
PLCg1 inh: -208; IMP-1 inhibitor: -4; PvdQ acylase: -7; PLCb3 inh: -262; VIM-2 inh: 11*

How did CCCCCCC(=O)n1ccc2ccc(-c3ccc4ccn(Cc5ccc(OC)cc5)c4c3)cc21 do in these assays?
PLCg1 inh: -53; PLCb3 inh: -83

Results for O=C(COC(=O)c1ccccc1Br)NCCC1=CCCCC1 ?
PLCg1 inh: -1; IMP-1 inhibitor: -3; PvdQ acylase: -8; PLCb3 inh: -7; VIM-2 inh: -2

What do the screens show for `COC(=O)CSc1nnc(-c2ccc(NS(=O)(=O)c3ccc(C)c(C)c3)cc2)o1`?
PLCg1 inh: 3; PLCb3 inh: -3

What do the screens show for `CCOC(=O)CSC1=C(C#N)C(=O)NC(c2ccc(OC)cc2)S1` (centres undefined)?
PLCg1 inh: 14*; IMP-1 inhibitor: -3; PvdQ acylase: -9; PLCb3 inh: 17*; VIM-2 inh: 1

What do the screens show for `CCOc1ccc(N(C)c2ccc(/C=C3/SC(=S)NC3=O)cc2)cc1`?
PLCg1 inh: -13; IMP-1 inhibitor: 6.5*; PvdQ acylase: 7; PLCb3 inh: -24; VIM-2 inh: 2

Results for Cc1c2cc(O)c(=O)cc-2oc2cc(O)c(O)cc12 ?
PLCg1 inh: -79; IMP-1 inhibitor: 6.5*!; PvdQ acylase: -13; PLCb3 inh: -142; VIM-2 inh: -1

How did Cc1sc2nc(COC(=O)CNC(=O)c3ccc(C(C)(C)C)cc3)[nH]c(=O)c2c1C do in these assays?
PLCg1 inh: -2; IMP-1 inhibitor: 8.6*; PvdQ acylase: -4; PLCb3 inh: -7; VIM-2 inh: -4

What do the screens show for `CN(C)C(=O)C[C@H]1C[C@@H]2c3cc(NC(=O)NC4CCCC4)ccc3O[C@@H]2[C@@H](CO)O1`?
PLCg1 inh: -3; PLCb3 inh: -3

Results for COc1cc(C2/C(=C(\O)c3ccc4c(c3)OCCO4)C(=O)C(=O)N2Cc2ccccc2)ccc1O (centres undefined) ?
PLCg1 inh: -1; IMP-1 inhibitor: 0; PvdQ acylase: -3; PLCb3 inh: -6; VIM-2 inh: 0

How did CSCCC(NC(=O)C1CC1)c1nc2ccccc2[nH]1 (centres undefined) do in these assays?
PLCg1 inh: -1; IMP-1 inhibitor: 4.8*; PvdQ acylase: -15; PLCb3 inh: -1; VIM-2 inh: 0

What do the screens show for `COc1cccc(OC)c1C(=O)Nc1ccc(S(=O)(=O)Nc2ncccn2)cc1`?
PLCg1 inh: 1; IMP-1 inhibitor: 1; PvdQ acylase: 13; PLCb3 inh: -6; VIM-2 inh: 0

How did CC1=NN(c2ccccc2)C(=O)C1C(=S)SC1CC(=O)NC1=O (centres undefined) do in these assays?
PLCg1 inh: 5; PLCb3 inh: 0

What do the screens show for `O=C(Cc1c(Cl)cccc1Cl)Nc1cccc(S(=O)(=O)N2CCOCC2)c1`?
PLCg1 inh: 2; IMP-1 inhibitor: -2; PvdQ acylase: -15; PLCb3 inh: -1; VIM-2 inh: 0

Results for Cc1ccc(C(=O)C[n+]2cccc(C(N)=O)c2)cc1 ?
PLCg1 inh: -2; IMP-1 inhibitor: -4; PvdQ acylase: 6; PLCb3 inh: -12; VIM-2 inh: -2

How did O=C(c1cc2nc(-c3ccccc3)cc(C(F)(F)F)n2n1)N1CCOCC1 do in these assays?
IMP-1 inhibitor: -6; PvdQ acylase: -9; VIM-2 inh: -1

What do the screens show for `N/C(=N\OC(=O)c1cccs1)C1(c2ccc(Cl)cc2Cl)CC1`?
PLCg1 inh: 0; IMP-1 inhibitor: -2; PvdQ acylase: -8; PLCb3 inh: 2; VIM-2 inh: -2

How did Cc1cc2oc(=O)cc(-c3cc4ccccc4o3)c2cc1O do in these assays?
PLCg1 inh: -20; IMP-1 inhibitor: 6.0*; PvdQ acylase: -8; PLCb3 inh: -40; VIM-2 inh: 1

What do the screens show for `O=C(O)Cc1c[nH]c2cccc(O)c12`?
PLCg1 inh: 25*; IMP-1 inhibitor: -2; PvdQ acylase: -4; PLCb3 inh: 10; VIM-2 inh: -1

What do the screens show for `Cc1sc2ncn3c(C)nnc3c2c1C`?
PLCg1 inh: -1; IMP-1 inhibitor: -1; PvdQ acylase: -7; PLCb3 inh: 1; VIM-2 inh: 10.0*

What do the screens show for `CCn1c(=O)c(CCC(=O)NCCN2CCOCC2)c(C)c2c(C)nn(-c3cccc(C)c3)c21`?
PLCg1 inh: 0; IMP-1 inhibitor: -2; PvdQ acylase: -9; PLCb3 inh: -6; VIM-2 inh: 6

What do the screens show for `O=C1CSC2(CCCCC2)N1CCO`?
PLCg1 inh: 7; IMP-1 inhibitor: 5.6*; PvdQ acylase: -12; PLCb3 inh: 3; VIM-2 inh: 0

How did O=c1[nH]c(=S)[nH]c2c1C(c1ccc(Br)cc1)c1c([nH]c(=S)[nH]c1=O)O2 do in these assays?
PLCg1 inh: 24*; IMP-1 inhibitor: -2; PvdQ acylase: -9; PLCb3 inh: -4; VIM-2 inh: -7

How did O=[N+]([O-])c1ccc(N2CCN(c3ccc(F)cc3)CC2)cc1 do in these assays?
PLCg1 inh: -1; IMP-1 inhibitor: -1; PvdQ acylase: 11; PLCb3 inh: -5; VIM-2 inh: 0

What do the screens show for `CC1CCC(NC(=O)Cn2c(=O)oc3cc(S(=O)(=O)N4CCCC4)ccc32)CC1` (centres undefined)?
PLCg1 inh: 0; IMP-1 inhibitor: 4.9*; PvdQ acylase: 5; PLCb3 inh: -1; VIM-2 inh: -4

How did Cc1ccc(OCC(O)Cn2c(=N)n(Cc3ccccc3)c3ccccc32)cc1 (centres undefined) do in these assays?
PLCg1 inh: 2; IMP-1 inhibitor: -2; PvdQ acylase: -27; PLCb3 inh: 2; VIM-2 inh: -2

What do the screens show for `COc1ccc(CCC(=O)Nc2nnc(C(F)(F)F)s2)cc1`?
PLCg1 inh: -5; IMP-1 inhibitor: 8.7*; PvdQ acylase: -10; PLCb3 inh: -9; VIM-2 inh: -3
